The target in data set [1] is T1, Glucose-dependent insulinotropic receptor (Homo sapiens) (UniProt Q8TDV5).
T1 sequence (whole entry): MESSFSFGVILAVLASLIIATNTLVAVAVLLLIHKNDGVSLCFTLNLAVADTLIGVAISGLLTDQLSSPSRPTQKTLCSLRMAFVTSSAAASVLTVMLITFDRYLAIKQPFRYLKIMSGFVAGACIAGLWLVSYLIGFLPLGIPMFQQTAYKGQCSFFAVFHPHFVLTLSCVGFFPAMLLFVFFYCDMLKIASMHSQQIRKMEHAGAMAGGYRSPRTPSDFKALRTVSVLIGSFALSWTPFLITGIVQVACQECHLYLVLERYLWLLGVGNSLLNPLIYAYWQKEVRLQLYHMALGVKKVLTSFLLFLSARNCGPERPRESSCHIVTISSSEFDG
The data set is described as follows: Intrinsic activity at human GPR119 expressed in HEK293 cells co-expressing Flp-In-T-Rex assessed as cAMP accumulation after 60 mins relative to propan-2-yl 4-({6-[(2-fluoro-4-methanesulfonylphenyl)amino]pyrimidin-4-yl}oxy)piperidine-1-carboxylate. Format: functional, cell-based. In short, it runs like this: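 Tetracycline-inducible human GPR119 cells plated 7.5 × 10⁵/well 24 h ahead in growth medium (DMEM, 10% FBS) with 1 ng/ml tetracycline. Compound exposure 60 min, then lysis; cAMP read by enzyme fragment complementation fluorescence. EC₅₀ and Emax derived.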

Data set [2] can be described thus: Metabolic stability in mouse liver microsomes assessed as compound remaining after 10 mins. The data set is classed as ADME. Particulars: read-out: Stability.
The target of data set [3] is T2, Glucose-dependent insulinotropic receptor (Homo sapiens, UniProt Q8TDV5).
T2 sequence (Q8TDV5 whole entry): T1 sequence (whole entry)
In words: Agonist activity at human GPR119 expressed in HEK293 cells co-expressing Flp-In-T-Rex assessed as cAMP accumulation after 60 mins. The data set is classed as functional, cell-based. The procedure, abridged:
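Tetracycline-inducible human GPR119 cell line, plated at 7.5 × 10⁵ cells/well 24 h before assay in DMEM with 10% FBS and 1 ng/ml tetracycline. Medium was then swapped for PBS assay buffer containing 25 mM HEPES (pH 7.4), 12 mM glucose, 0.01% FAF-BSA and 0.1 mM IBMX. Cells were exposed to compound for 60 min, then lysed. cAMP was read by enzyme fragment complementation fluorescence; EC50 and Emax reported.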

The nature of data set [4]: Metabolic stability in human liver microsomes assessed as compound remaining after 10 mins. The data set is classed as ADME. The following applies: read-out: Stability.
The target of data set [5] is Glucose-dependent insulinotropic receptor (Homo sapiens) (UniProt Q8TDV5). The data set is described as follows: Agonist activity at human GPR119 expressed in HEK293 cells co-expressing Flp-In-T-Rex assessed as cAMP accumulation after 60 mins.
For data set [6], the target named is T3, Nuclear receptor subfamily 1 group I member 2 (Homo sapiens, UniProt O75469).
T3 sequence (O75469 whole entry): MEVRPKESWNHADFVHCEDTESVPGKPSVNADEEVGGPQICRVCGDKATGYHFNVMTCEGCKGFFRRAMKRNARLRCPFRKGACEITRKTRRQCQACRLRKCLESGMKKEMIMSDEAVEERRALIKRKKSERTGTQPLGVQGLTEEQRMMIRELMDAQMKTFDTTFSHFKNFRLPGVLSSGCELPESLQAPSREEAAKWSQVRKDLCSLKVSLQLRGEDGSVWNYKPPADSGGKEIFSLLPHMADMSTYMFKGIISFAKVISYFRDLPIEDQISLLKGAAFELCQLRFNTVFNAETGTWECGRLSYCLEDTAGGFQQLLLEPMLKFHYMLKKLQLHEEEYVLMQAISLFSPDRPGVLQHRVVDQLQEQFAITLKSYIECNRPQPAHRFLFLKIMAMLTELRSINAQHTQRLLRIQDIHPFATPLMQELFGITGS
The data set is described as follows: Transactivation of PXR (unknown origin).

Data set [7] can be described thus: Inhibition of CYP450 (unknown origin). The data set is classed as ADME. The following applies: human.
A short description of data set [8]: Permeability of the compound by PAMPA. The data set is classed as physicochemical.
Data set [9] can be described thus: Aqueous solubility of the compound at pH 6.5. The data set is classed as physicochemical.

Activity calls are given as the source filed them. The calls are words filed in the database; no cut-off is given here. Some results are limits rather than exact numbers.

With `CCCc1cnc(N2CCC(C3(C)Cc4cc(C5=CCN(S(=O)(=O)CCC)CC5)ccc4O3)CC2)nc1` (racemic), the Emax in data set [1] worked out at 48%. For the same compound, the remaining at 10 min in data set [2] came to 52%; in [4], 68%. Further, in [3], the EC50 came to 0.07 µM.

As to `CCCc1cnc(N2CCC(C3Cc4cc(C5=CCN(S(=O)(=O)CCCO)CC5)cc(F)c4O3)CC2)nc1` (racemic), the Emax in [1] was found to be 92%. Besides, the figures for the remaining at 10 min in [2] and in data set [4] were 60% and 100%, respectively. Further, the EC50 in data set [3] was 0.122 µM.

`CCCS(=O)(=O)N1CC=C(c2ccc3c(c2)CC(C2CCN(C(=O)OC(C)C)CC2)O3)CC1` (racemic): the Emax in [1] is 61%. Moreover, the remaining at 10 min came to 12% in [2] and 10% in data set [4]. The EC50 in [3] was 0.103 µM. Moreover, in [5], the result was Active.

For the compound `CCCc1cnc(N2CCC(C3Cc4cc(C5=CCN(S(=O)(=O)CCC)CC5)ccc4O3)CC2)nc1` (racemic), the Emax in data set [1] came out at 107%. Moreover, the remaining at 10 min was 58% in data set [2] and 71% in [4]. In addition, the EC50 in [3] was found to be 0.082 µM. Further, in data set [5], the result was Active.

In the case of `CCCc1cnc(N2CCC(C3Cc4c(ccc(C5=CCN(S(=O)(=O)CCC)CC5)c4F)O3)CC2)nc1` (racemic), the Activity result in [6] was “Not Active”. In addition, the Emax in data set [1] worked out at 123%. Also, the “inhibition (INH)” value in data set [7] is reported as “Not Active”. For the same compound, the remaining at 10 min in data set [2] is 78%; in data set [4] it was 87%. The EC50 in [3] was 0.005 µM. Besides, the permeability entry in data set [8] is on record as “permeable”. The solubility in data set [9] (aqueous, read-out: solubility) is < 1 µg/mL.

Consider `CCCc1cnc(N2CCC(C3Cc4cc(C5=CCN(S(=O)(=O)CCCCO)CC5)cc(F)c4O3)CC2)nc1` (racemic), for which the Emax in data set [1] stood at 98%. Moreover, the remaining at 10 min worked out at 59% in data set [2] and 73% in data set [4]. For the same compound, the EC50 in data set [3] stood at 0.06 µM.

Turning to `CCCS(=O)(=O)N1CC=C(c2ccc3c(c2)CC(C2CCN(c4ccc(C(F)(F)F)cn4)CC2)O3)CC1` (racemic), in [1], the Emax turned out to be 99%. In addition, the remaining at 10 min turned out to be 46% in data set [2] and 47% in data set [4]. Further, the half-maximal effective concentration (EC50) in data set [3] amounted to 0.034 µM. In data set [5], the result was Active.

`CCCc1cnc(N2CCC(C3Cc4cc(-c5ccc(S(C)(=O)=O)cc5F)ccc4O3)CC2)nc1` (racemic): the Emax in [1] turned out to be 53%. Also, the EC50 in data set [3] stood at 0.541 µM.

In the case of `CCCS(=O)(=O)N1CC=C(c2ccc3c(c2)CC(C2CCN(Cc4ccccc4)CC2)O3)CC1` (racemic), the Emax in data set [1] came out at 88%. For the same compound, the EC50 in data set [3] is 0.521 µM. Moreover, the result in data set [5] was Active.

With `CCCS(=O)(=O)N1CC=C(c2ccc3c(c2)CC(C2CCN(C(=O)OC4CCCCC4)CC2)O3)CC1` (racemic), the maximal effect (Emax) in data set [1] is 56%. The EC50 in [3] stood at 0.051 µM. In addition, the outcome in [5] was Active.

As to `CCCc1cnc(N2CCC(C3Cc4c(F)c(C5=CCN(S(=O)(=O)CCC)CC5)cc(F)c4O3)CC2)nc1` (racemic), the Activity result in data set [6] is on record as “Not Active”. Also, the Emax in data set [1] is 119%. In data set [7], the “inhibition (INH)” value is “Not Active”. Moreover, the remaining at 10 min in [2] was 80%; in data set [4], 78%. Moreover, the EC50 in data set [3] was determined as 0.002 µM. Further, the permeability entry in data set [8] is “permeable”. Moreover, the solubility in data set [9] (aqueous, read-out: solubility) was < 1 µg/mL.

Take `CCCc1cnc(N2CCC(C3Cc4c(F)c(C5=CCN(S(=O)(=O)CCCO)CC5)cc(F)c4O3)CC2)nc1` (racemic): the Emax in data set [1] was 86%. Further, the remaining at 10 min in data set [2] was determined as 82%; in [4], 89%. In data set [3], the EC50 was 0.016 µM.

For the compound `CCCc1cnc(N2CCC(C3Cc4cc(N5CCN(S(=O)(=O)CCC)CC5)ccc4O3)CC2)nc1` (racemic), the maximum response (Emax) in data set [1] amounted to 74%. Also, the remaining at 10 min in [2] was 44%; in data set [4] it was 82%. In addition, in [3], the EC50 was determined as 0.544 µM.

With `CCCS(=O)(=O)N1CC=C(c2ccc3c(c2)CC(C2CCN(c4ncc(C(F)(F)F)cn4)CC2)O3)CC1` (racemic), in data set [1], the Emax is 118%. In data set [3], the EC50 came to 0.014 µM. Further, the remaining at 10 min in data set [4] amounted to 58%. Also, the solubility entry in [9] (buffer) is reported as “Insoluble”. Besides, the outcome in data set [5] was Active.

Consider `CCCc1cnc(N2CCC(C3Cc4c(F)c(C5=CCN(S(=O)(=O)CCC(C)(C)O)CC5)cc(F)c4O3)CC2)nc1` (racemic), for which, in data set [1], the Emax stood at 82%. The remaining at 10 min amounted to 61% in [2] and 55% in [4]. The 50% effective concentration (EC50) in data set [3] was determined as 0.101 µM.

Turning to `CCCc1cnc(N2CCC(C3Cc4cc(C5CCN(S(=O)(=O)CCC)CC5)ccc4O3)CC2)nc1` (racemic), the Emax in [1] worked out at 43%. Moreover, the remaining at 10 min in [2] came out at 52%; in [4], 70%. Further, in data set [3], the EC50 turned out to be 0.386 µM.

With `CCCc1cnc(N2CCC(C3Cc4cc(C5=CCN(S(=O)(=O)CCC)CC5)cc(F)c4O3)CC2)nc1` (racemic), the Emax in data set [1] stood at 93%. Moreover, the remaining at 10 min worked out at 74% in [2] and 97% in data set [4]. In addition, the EC50 in data set [3] turned out to be 0.062 µM.

As to `CCCS(=O)(=O)N1CC=C(c2ccc3c(c2)CC(C2CCN(c4ncc(Cl)cn4)CC2)O3)CC1` (racemic), the Emax in [1] was determined as 88%. Also, the remaining at 10 min in data set [2] stood at 45%; in data set [4] it was 48%. Besides, the EC50 in [3] worked out at 0.078 µM. Also, the result in data set [5] was Active.

`CCCS(=O)(=O)N1CC=C(c2ccc3c(c2)CC(C2CCN(S(=O)(=O)CCC)CC2)O3)CC1` (racemic): in [1], the Emax was found to be 43%. The EC50 in data set [3] stood at 1 µM. In [5], the outcome was Active.

With `CCCc1cnc(N2CCC(C3(C)Cc4cc(C5=CCN(S(=O)(=O)CCCO)CC5)ccc4O3)CC2)nc1` (racemic), the maximum response (Emax) in [1] was determined as 78%. Further, the remaining at 10 min in [2] stood at 42%; in data set [4], 72%. For the same compound, in data set [3], the EC50 was 0.078 µM.

Turning to `CCCS(=O)(=O)N1CC=C(c2ccc3c(c2)CC(C2CCN(c4ncc(C5CC5)cn4)CC2)O3)CC1` (racemic), the Emax in data set [1] was 85%. Moreover, the remaining at 10 min in [2] was 3%; in data set [4] it was 58%. Moreover, the 50% effective concentration (EC50) in data set [3] came to 0.067 µM. Besides, the outcome in data set [5] was Active.

Take `CCCc1cnc(N2CCC(C3(C)Cc4cc(C5=CCN(S(=O)(=O)CCCCO)CC5)ccc4O3)CC2)nc1` (racemic): the Emax in data set [1] came out at 67%. Besides, the values for the remaining at 10 min in data set [2] and in data set [4] were 70% and 67%, respectively. For the same compound, the EC50 in [3] turned out to be 0.028 µM.

The values are drawn from ChEMBL document CHEMBL3259592, “Synthesis and structure-activity relationship of dihydrobenzofuran derivatives as novel human GPR119 agonists” (Bioorg Med Chem Lett, 2014).
